An excerpt weighted towards active compounds, which were near 2% of everything screened.
INS promoter inh: TRM-6 insulin promoter activity inhibition; TRM-6 cells (human fetal islet line), insulin promoter-eGFP reporter, imaging; reporter expression induced with tamoxifen; inhibition, % at 2 µM; actives 0.9% (n = 130,000);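 active = inhibition above the mean plus 3 SD, with well images judged a real hit on visual review, cut at about 60% in these data, passing the limit was not always enough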
Dynein transport: blocks dynein driven cargo transport along microtubules. z-score, hits read low. actives 0.47% (n = 220,000). AID 1381. 3617.4 mouse cells, GR-EGFP nuclear translocation imaging; test concentration mostly 20 µM; stimulated with dexamethasone, 1 µM; active compounds read low;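 active = plate z-score of nuclear minus cytoplasmic receptor signal below a set negative limit, without overly bright fluorescence or cell loss, cut at about -3.5 in these data, passing the limit was not always enough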;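 note: z-score of nuclear minus cytoplasmic ring GR-EGFP intensity difference per well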
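medium = tetracycline-free induction medium containing charcoal-stripped FBS | probe or stimulus = dexamethasone, 1.0 µM final | timing = 48 h induction, then 1 h compound, then 30 min agonist, 37 °C | detection = automated 10x imaging of fixed Hoechst-stained cells | read-out basis = nuclear versus cytoplasmic GR-EGFP signal, averaged per well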
HSV replic up: increases HSV replication in cells; maximum fold increase; AID 1956; actives 0.005% (n = 220,000); HSV replication augmentation in cells, fold increase; in the data active = maximum fold increase above about 1.5; tested in PC3 cells
Autophagy HCS: alters autophagy in cells; MEF GFP-LC3 puncta imaging; test concentration mostly 10 µM; calls only at 10 µM (by protocol); actives 0.98% (n = 190,000); AID 463193;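 active = percentage of spot-positive cells more than 3 SD above its plate mean, without a fluorescence outlier flag or 80% toxicity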;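 note: spot-positive cell cutoff set from DMSO-treated cells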
Furin inh: inhibitors of human furin; purified furin, fluorogenic substrate cleavage; inhibition, % at 20 µM or 30 µM; P09958; actives 0.061% (n = 220,000); in the data active = inhibition above about 25%
Target sequence (P09958 108-714 limits assumed): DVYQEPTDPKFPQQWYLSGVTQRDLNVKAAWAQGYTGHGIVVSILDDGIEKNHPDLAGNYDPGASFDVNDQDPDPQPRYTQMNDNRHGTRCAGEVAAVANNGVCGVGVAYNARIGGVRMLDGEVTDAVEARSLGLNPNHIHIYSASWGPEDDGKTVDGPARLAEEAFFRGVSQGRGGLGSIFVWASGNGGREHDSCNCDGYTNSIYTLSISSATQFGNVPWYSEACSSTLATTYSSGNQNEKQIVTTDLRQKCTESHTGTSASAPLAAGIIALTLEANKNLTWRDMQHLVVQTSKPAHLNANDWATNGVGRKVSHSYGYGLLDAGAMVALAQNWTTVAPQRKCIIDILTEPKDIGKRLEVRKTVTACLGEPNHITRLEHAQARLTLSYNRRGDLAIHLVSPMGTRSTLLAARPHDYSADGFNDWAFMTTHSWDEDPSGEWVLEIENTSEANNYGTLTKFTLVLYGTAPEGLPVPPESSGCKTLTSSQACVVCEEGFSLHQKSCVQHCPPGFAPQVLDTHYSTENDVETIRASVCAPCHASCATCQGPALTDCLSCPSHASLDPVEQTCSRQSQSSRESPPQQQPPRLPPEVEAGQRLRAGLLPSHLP
Insulin prom up: MIN6 insulin promoter up-regulation. MIN6 insulin promoter-GFP reporter, high-content imaging; active compounds read high. z-score at 5 µM. AID 1625. actives 0.3% (n = 190,000);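 active = z-score above 3 at 5 µM with at least 500 cells counted in the well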
* hit, by the source's call; i = inactive; ? = inconclusive; nt = no result shown; + = active, no number.

SMILES	INS promoter inh	Dynein transport	HSV replic up	Autophagy HCS	Furin inh	Insulin prom up
O=C(Nc1ccc2nc(-c3ccco3)c(-c3ccco3)nc2c1)N1CCCCCC1	nt	-1.1	i	i	-9	-0.07
NC(=O)c1ccccc1N/C=C/C(=O)c1ccc(Cl)cc1Cl	74*	0.16	nt	i	-21	-0.1
COC(=O)c1sc(S(=O)(=O)Nc2ccc(Br)cc2)c(C(=O)OC)c1C	12	0.2	i	i	-16	-1.2
CC(/C=N/NC(=O)CSc1n[nH]c(=O)[nH]c1=O)=C\c1ccccc1	nt	-0.11	i	nt	-15	-0.23
Cc1cccc(CN2C(=O)N/C(=C/c3ccc(C)s3)C2=O)c1	-96	-1.9	i	+	-18	nt
CC(=O)Nc1ccc(S(=O)(=O)N2c3ccccc3C(C)=CC2(C)C)cc1	nt	0.075	i	+	-21	-0.85
Cc1ccc(NC(=O)c2cccc3c2-c2ccccc2C3=O)cc1C	-31	-0.73	i	i	-10	0.03
COc1ccccc1N1CCN(S(=O)(=O)Cc2ccccc2Cl)CC1	89*	-0.89	i	i	-18	0.23
Cc1cccc(OCC(=O)Nc2cc(C)on2)c1	38	-0.87	i	i	-19	nt
O=C(COc1ccccc1/C=C1\SC(=O)NC1=O)Nc1ccccc1	82*	0.0095	i	i	-14	-0.17
COc1ccccc1N1CCN(C/C(O)=C(\C#N)c2nc(-c3ccccc3)cs2)CC1	-42	-0.59	i	i	-29	3.2*
CC(C(=O)Nc1ccc2c(c1)OCCO2)N(C)Cc1c(F)cccc1Cl (stereo not given)	nt	-0.93	i	+	-24	-0.29
NC(=O)c1ccccc1N/C=C/C(=O)c1ccc(F)cc1	21	2.9	nt	i	27*	0.34
C[C@@H](C(=O)N[C@@H](Cc1c[nH]c2ccccc12)C(=O)O)n1nnc2ccccc2c1=O	nt	-0.43	i	nt	-27	-0.12
O=C(NC(=S)NCCCN1CCOCC1)c1ccc([N+](=O)[O-])cc1	nt	2.6	i	i	-15	nt
O=[N+]([O-])c1cc(S(=O)(=O)N2CCCC2)ccc1O	0	-0.51	i	i	-11	0.08
CSc1ccc(S(=O)(=O)Nc2ccc(NC(C)=O)cc2)cc1	-32	-0.32	i	i	-7	-0.72
O=C1OC(c2ccccc2)/C(=C(/O)c2ccc(Cl)cc2)C1=O (stereo not given)	75*	-0.00088	i	i	-18	nt
CCN(C(=O)COC(=O)/C=C/c1c(C)nn(Cc2ccc(C)cc2)c1C)C1CCS(=O)(=O)C1 (stereo not given)	nt	-0.82	i	i	-18	0.19
COc1ccc(OC)c(C2=Nn3c(nnc3-c3cc(OC)c(OC)c(OC)c3)SC2)c1	nt	-0.34	i	i	-8	-0.72
CC(C)(C)c1ccc2c(c1)C(=O)c1ccccc1C2=O	nt	-1	i	i	-17	-0.24
Cc1cc(C2C(C#N)=C(N)Oc3n[nH]c(C)c32)c(C)s1 (stereo not given)	-29	-0.037	i	i	-22	3.4*
CCCN1C(=O)/C(=C/c2ccc3c(c2)OCO3)NC1=S	nt	-0.68	i	i	-17	nt
CC(NCCC(c1ccccc1)c1ccccc1)c1ccccc1 (stereo not given)	-13	-0.4	i	+	-17	nt
CC(C)n1c(O)c(N=Nc2ccc(Cl)nn2)c2ccccc21	-94	-0.99	i	+	-15	0.59
SMILES	INS promoter inh	Dynein transport	HSV replic up	Autophagy HCS	Furin inh	Insulin prom up
CC(C)CC1=NN(C(=O)c2ccncc2)C(O)(C(F)(F)F)C1 (stereo not given)	21	-0.76	i	i	-15	0.32
CC(NCC(=O)Nc1cc(S(=O)(=O)N2CCCCCC2)ccc1Cl)c1ccccc1 (stereo not given)	nt	-0.85	i	i	-28	0.43
OCCC1CN(Cc2cc3c(cc2Cl)OCO3)CCN1C1CCCC1 (stereo not given)	nt	0.084	i	i	-33	0.41
N#CCc1nc2ccc(S(=O)(=O)N3CCOCC3)cc2s1	nt	-0.077	?	nt	-14	0.54
O=c1ccc(C(F)(F)F)cn1Cc1cc(=O)n2cc(Br)ccc2n1	36	0.39	i	i	-22	-0.21
CC(=O)Nc1ccc(NS(=O)(=O)c2ccccc2)cc1	nt	-1.5	i	+	-33	nt
CN(C)C=Nc1nonc1-c1ccccc1	nt	-0.35	i	nt	-20	-0.78
Cc1ccc(C(=O)n2nc(-c3cccnc3)nc2N)cc1	14	0.22	i	i	-19	nt
CCn1nc(C(=O)OCC(=O)NCC(C)C)c2ccccc2c1=O	nt	1	i	+	-20	-0.33
COc1ccccc1OCC(O)Cn1c(=N)n(Cc2ccccc2)c2ccccc21 (stereo not given)	-278	0.18	i	+	-22	?
COc1ccc2nc(NC(=O)c3cccc(S(=O)(=O)N4CCOCC4)c3)sc2c1	74*	-0.97	i	i	-10	-0.9

Screening results deposited in PubChem BioAssay by several laboratories.
